For series [1], the target named is T1, Cyclooxygenase (Rattus norvegicus, UniProt P35355+Q63921).
T1 sequence (P35355 whole entry): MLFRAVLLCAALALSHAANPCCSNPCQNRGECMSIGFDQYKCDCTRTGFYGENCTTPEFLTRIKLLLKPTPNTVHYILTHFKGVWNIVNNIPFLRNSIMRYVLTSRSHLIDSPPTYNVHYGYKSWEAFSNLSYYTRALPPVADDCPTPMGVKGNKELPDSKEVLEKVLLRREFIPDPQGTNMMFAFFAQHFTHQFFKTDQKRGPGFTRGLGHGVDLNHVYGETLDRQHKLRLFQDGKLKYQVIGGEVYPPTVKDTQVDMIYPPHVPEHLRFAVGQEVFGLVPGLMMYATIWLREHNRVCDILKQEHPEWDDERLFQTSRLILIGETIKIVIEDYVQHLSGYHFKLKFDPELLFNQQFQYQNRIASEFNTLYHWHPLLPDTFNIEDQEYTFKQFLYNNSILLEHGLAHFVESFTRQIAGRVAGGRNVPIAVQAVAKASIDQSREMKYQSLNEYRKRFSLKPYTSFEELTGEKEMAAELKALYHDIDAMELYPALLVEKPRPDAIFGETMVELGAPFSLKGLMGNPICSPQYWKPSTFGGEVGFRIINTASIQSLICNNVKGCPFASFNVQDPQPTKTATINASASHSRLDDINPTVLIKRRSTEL
T1 sequence (Q63921 whole entry): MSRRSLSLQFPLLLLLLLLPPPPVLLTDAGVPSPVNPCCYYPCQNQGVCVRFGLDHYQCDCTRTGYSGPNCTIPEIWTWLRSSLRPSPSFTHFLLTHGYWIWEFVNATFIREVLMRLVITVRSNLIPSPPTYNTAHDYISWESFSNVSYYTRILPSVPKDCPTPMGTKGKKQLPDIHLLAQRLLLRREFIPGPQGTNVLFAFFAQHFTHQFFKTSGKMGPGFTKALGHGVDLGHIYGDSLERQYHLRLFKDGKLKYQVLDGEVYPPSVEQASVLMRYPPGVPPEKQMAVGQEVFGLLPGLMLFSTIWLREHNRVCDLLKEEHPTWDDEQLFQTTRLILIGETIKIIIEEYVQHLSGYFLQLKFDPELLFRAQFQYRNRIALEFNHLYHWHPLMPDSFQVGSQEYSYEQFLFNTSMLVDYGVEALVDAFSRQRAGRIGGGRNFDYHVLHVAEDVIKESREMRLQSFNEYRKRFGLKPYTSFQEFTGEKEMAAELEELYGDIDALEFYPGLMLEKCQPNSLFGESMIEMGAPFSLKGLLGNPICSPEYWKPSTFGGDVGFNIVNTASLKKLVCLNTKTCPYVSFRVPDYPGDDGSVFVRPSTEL
Briefly: In vitro inhibitory activity against Prostaglandin G/H synthase in rat neutrophils.

Series [2] concerns Rattus norvegicus. Briefly: Compound was tested for intestinal ulcerogenic effect in rats, activity expressed as lesion score at a dose of 30 mg/kg. It is filed as functional. The procedure, abridged: (§1)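 Normal fed rats were gavaged once daily for three consecutive days at 10–300 mg/kg and killed 24 h after the last dose. Intestines were examined for ulcers, recording incidence per group of 8 and a lesion score (±SE).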

Series [3] relates to Rattus norvegicus. Description: Compound was tested in vivo for antiinflammatory activity against chronic adjuvant arthritic rat by therapeutic inhibition 1 degree paw after peroral administration of 10 mg/kg of dose. As to conditions: route oral. Type of series: functional.
Series [4] has as its system Rattus norvegicus. Description: Compound was tested for intestinal ulcerogenic effect in rats at a dose of 300 mg/kg. It is filed as functional. A digest of the protocol: as §1
For series [5], the system named is Rattus norvegicus. Description: Compound was tested for gastric ulcerogenic effect in rats, activity expressed as lesion length at a dose of 10 mg/kg.
The test system of series [6] is Rattus norvegicus. Briefly: Compound was tested in vivo for antiinflammatory activity against chronic adjuvant arthritic rat by therapeutic inhibition 1 degree paw after peroral administration of 3.3 mg/kg of dose. It is filed as functional. As to conditions: route oral.
Series [7] relates to Rattus norvegicus. Briefly: Compound was tested for gastric ulcerogenic effect in rats, activity expressed as lesion length at a dose of 100 mg/kg.
The subject of series [8] is Rattus norvegicus. Briefly: Compound was tested for intestinal ulcerogenic effect in rats, activity expressed as lesion score at a dose of 300 mg/kg. It is filed as functional. A digest of the protocol:
as §1

Series [9] concerns Rattus norvegicus. Description: Compound was tested in vivo for antiinflammatory activity against chronic adjuvant arthritic rat by therapeutic inhibition 2 degree paw after peroral administration of 10 mg/kg of dose. As to conditions: route oral. It is filed as functional.
In series [10] the test system is Rattus norvegicus. Description: Compound was tested in vivo for antiinflammatory activity against chronic adjuvant arthritic rat by prophylactic inhibition 2 degree paw after peroral administration of 18 mg/kg of dose. As to conditions: po.
Series [11] relates to Rattus norvegicus. Briefly: Compound was tested in vivo for antiinflammatory activity against chronic adjuvant arthritic rat by prophylactic inhibition 1 degree paw after peroral administration of 36 mg/kg of dose. Conditions: po.
The subject of series [12] is Rattus norvegicus. Briefly: Compound was tested for gastric Ulcerogenic effect in rats, activity expressed as lesion length at a dose of 300 mg/kg.
Series [13] can be described thus: Plasma level data at a dose of 20 mg/kg, po after 4 hr. It is filed as ADME, organism-based. Also noted: dose 20 mg/kg, route oral. Conditions: read-out: Plasma level. A digest of the protocol:
(§2)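 Male Lewis rats get a single iv or oral dose of the sodium salt, suspended in 0.4% (w/v) methyl cellulose. Plasma drug levels are measured by HPLC at the timed points and given as mean ± SD, n = 3.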

The test system of series [14] is Rattus norvegicus. Description: Compound was tested for intestinal Ulcerogenic effect in rats, activity expressed as ulcer incidence at a dose of 30 mg/kg. It is filed as functional. A digest of the protocol: as §1
Series [15] is described as follows: Plasma level data at a dose of 20mg/kg, po after 2 hr. It is filed as ADME, organism-based. As to conditions: read-out: Plasma level. The procedure, abridged: as §2
In series [16] the test system is Rattus norvegicus. Briefly: Compound was tested for gastric Ulcerogenic effect in rats, activity expressed as lesion length at a dose of 10 mg/kg.
Series [17] can be described thus: Plasma level data at a dose of 20 mg/kg, iv after 2 hr. It is filed as ADME, organism-based. Also noted: dose 20 mg/kg, route intravenous. Conditions: read-out: Plasma level. The procedure, abridged: as §2
The subject of series [18] is Rattus norvegicus. Description: Compound was tested for gastric Ulcerogenic effect in rats, activity expressed as lesion length at a dose of 100 mg/kg.
The test system of series [19] is Rattus norvegicus. Description: Compound was tested in vivo for antiinflammatory activity against chronic adjuvant arthritic rat by therapeutic inhibition 2 degree paw after peroral administration of 1 mg/kg of dose. Type of series: functional. Conditions: route oral.
The subject of series [20] is Rattus norvegicus. Description: Compound was tested in vivo for antiinflammatory activity against chronic adjuvant arthritic rat by therapeutic inhibition 1 degree paw after peroral administration of 1 mg/kg of dose. It is filed as functional. As to conditions: route oral.
Series [21] has as its system Rattus norvegicus. Description: Compound was tested for intestinal Ulcerogenic effect in rats, activity expressed as ulcer incidence at a dose of 10 mg/kg. It is filed as functional. A digest of the protocol: as §1
Series [22] deals with Rattus norvegicus. Briefly: Compound was tested for intestinal Ulcerogenic effect in rats, activity expressed as lesion score at a dose of 10 mg/kg. It is filed as functional. A digest of the protocol:
as §1

The test system of series [23] is Rattus norvegicus. Description: Compound was tested for intestinal Ulcerogenic effect in rats, activity expressed as lesion score at a dose of 30 mg/kg. Type of series: functional. A digest of the protocol:
as §1

Series [24] is described as follows: Plasma level data at a dose of 20 mg/kg, po after 1 hr. As to conditions: read-out: Plasma level. Type of series: ADME, organism-based. Also noted: dose 20 mg/kg, route oral. The procedure, abridged:
as §2

A short description of series [25]: Plasma level data at a dose of 36 mg/kg, po after 1 hr. Type of series: ADME, organism-based. Also noted: dose 36 mg/kg, route oral. As to conditions: read-out: Plasma level. A digest of the protocol:
as §2

Series [26] is described as follows: Plasma level data at a dose of 36 mg/kg, po after 2 hr. Type of series: ADME, organism-based. More on the design: dose 36 mg/kg, route oral. Conditions: read-out: Plasma level. A digest of the protocol: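 Male Lewis rats given a single po dose of the sodium salt suspended in 0.4% (w/v) methyl cellulose. Plasma drug levels measured by HPLC at set times up to 12 h; values are mean ± SD, n = 3.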

`CC(C)=CCc1c(O)n(Cc2ccc(F)cc2)c2nc3c(c(=O)n(C)c(=O)n3C)n2c1=O`: the IC50 in series [1] was found to be 4.2 µM. The Lesion length in [2] amounted to 0 mm rat-1; in [8], 0.2 mm rat-1. In addition, the inhibition in vivo at 10 mg/kg in [3] was determined as 38%; in series [9], 67%. In series [4], this molecule came in with a Ulcer incidence of 2 number/group. For the same molecule, the Length worked out at 0 mm rat-1 in series [5] and 0.1 mm rat-1 in series [7]. For the same molecule, the inhibition in vivo at 3.3 mg/kg in series [6] is 21%. Further, the inhibition in vivo at 18 mg/kg in [10] is 69%. The inhibition in vivo at 36 mg/kg in series [11] was 44%.

`CC(C)=CCc1c(O)n(Cc2ccccc2)c2nc3c(c(=O)n(C)c(=O)n3C)n2c1=O` came in with an IC50 in [1] of 2 µM. For the same molecule, the Length in [12] is given as 9.6 mm rat-1; in series [16], 0 mm rat-1; in series [18], 1 mm rat-1. Further, the concentration at 4 h in series [13] came to 39000 ng/mL. Further, the inhibition in vivo at 10 mg/kg worked out at 54% in series [3] and 70% in series [9]. Also, the Ulcer incidence in [14] and in series [21] was 0 number/group throughout. For the same molecule, the concentration at 2 h was found to be 21900 ng/mL in [15] and 53800 ng/mL in series [17]. For the same molecule, the inhibition in vivo at 3.3 mg/kg in series [6] was found to be 24%. The inhibition in vivo at 1 mg/kg in series [19] amounted to 37%; in series [20], 0%. For the same molecule, in series [22], the Lesion length is 0 mm rat-1. The molecule further displayed a Lesion score in series [23] of 0 mm rat-1. Besides, the concentration at 1 h in series [24] turned out to be 17300 ng/mL.

On to `CCCc1c(O)n(Cc2ccc(F)cc2)c2nc3c(c(=O)n(C)c(=O)n3C)n2c1=O`, for which the Length in [12] is recorded as 0 mm rat-1; in series [16], 0 mm rat-1; in [18], 0.2 mm rat-1. The Ulcer incidence in series [14] and in series [21] was 0 number/group throughout. Further, the concentration at 1 h in series [25] was found to be 23100 ng/mL. The same molecule displayed a Lesion length in series [22] of 0 mm rat-1. In series [23], the Lesion score came to 0 mm rat-1. Also, the concentration at 2 h in series [26] is 66100 ng/mL. Also, in series [10], the inhibition in vivo at 18 mg/kg came to 49%. In addition, the inhibition in vivo at 36 mg/kg in series [11] stood at 60%.

These data come from ChEMBL document CHEMBL1123282, “Antiinflammatory activity of substituted 6-hydroxypyrimido[2,1-f]purine-2,4,8(1H,3H,9H)-triones. Atypical nonsteroidal antiinflammatory agents” (J Med Chem, 1986).
